Assay results published in publication PMC11698471 (Neuropharmacology, 2022).

Assays:
[1] = tested on: L-DOPA-induced abnormal involuntary movements; details: rodents; ref Giorgi et al., 2008; Picconi et al., 2011; cited from earlier work
PDE 9, 10, and 11 = details: cited from earlier work
PDE 5 and 6 = details: cited from earlier work
[2] = tested on: MPTP-treated parkinsonian macaques; test: PDE9i - L-DOPA co-administration trial in MPTP parkinsonian macaques; format: in vivo, Macaca Mulatta and Fascicularis; details: L-DOPA suboptimal dose s.c. alone, typical average
[3] = Plasma pharmacokinetics in awake macaques; format: in vivo, Macaca Mulatta and Fascicularis; details: suboptimal L-DOPA + PDE9i 5 mg/kg vs PDE9i vehicle
How it was run: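 Two awake, chair-trained MPTP-parkinsonian macaques from the behavioural cohort were restrained unsedated. Test compound (s.c., 5 mg/kg, or 0 mg/kg vehicle) was given with each animal's sub-optimal s.c. L-DOPA methyl ester/benserazide dose. Saphenous vascular-port blood was drawn pre-injection and at 60, 120 and 180 min. Each treatment was given twice, and samples were processed in duplicate. Plasma was stored at −80°C for LC/MS.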

[4] = tested on: MPTP-treated parkinsonian macaques; test: L-Dopa responses of the parkinsonian macaques; format: in vivo, Macaca Mulatta and Fascicularis

| SMILES | L-DOPA-induced abnormal involuntary movements [1] | affinity for PDE 9, 10, and 11 (PDE 9, 10, and 11) | affinity for PDE 5 and 6 (PDE 5 and 6) | response duration ("on" state) [2] [min] | plasma levels of L-DOPA with PDE9i addition [3] | LID (dyskinesia score at peak-dose effect of L-dopa) ([4]; monkey 1, scale 0 to 27) | MDS ON (motor disability score at the peak-dose effect of L-dopa) ([4]; monkey 1, scale 0 to 39, MDS OFF 17) | LID (dyskinesia score at peak-dose effect of L-dopa) ([4]; monkey 2, scale 0 to 27) | MDS ON (motor disability score at the peak-dose effect of L-dopa) ([4]; monkey 2, scale 0 to 39, MDS OFF 17) | LID (dyskinesia score at peak-dose effect of L-dopa) ([4]; monkey 3, scale 0 to 27) | MDS ON (motor disability score at the peak-dose effect of L-dopa) ([4]; monkey 3, scale 0 to 39, MDS OFF 19) | LID (dyskinesia score at peak-dose effect of L-dopa) ([4]; monkey 4, scale 0 to 27) | MDS ON (motor disability score at the peak-dose effect of L-dopa) ([4]; monkey 4, scale 0 to 39, MDS OFF 22) | LID (dyskinesia score at peak-dose effect of L-dopa) ([4]; monkey 5, scale 0 to 27) | MDS ON (motor disability score at the peak-dose effect of L-dopa) ([4]; monkey 5, scale 0 to 39, MDS OFF 23) | LID (dyskinesia score at peak-dose effect of L-dopa) ([4]; monkey 6, scale 0 to 27) | MDS ON (motor disability score at the peak-dose effect of L-dopa) ([4]; monkey 6, scale 0 to 39, MDS OFF 23.5) |
| --- | --- | --- | --- | --- | --- | --- | --- | --- | --- | --- | --- | --- | --- | --- | --- | --- | --- |
| CCCOc1ccccc1-c1nc2nn[nH]c2c(=O)[nH]1 [zaprinast] | reduction of L-DOPA-induced abnormal involuntary movements | weak | moderate | – | – | – | – | – | – | – | – | – | – | – | – | – | – |
| N[C@@H](Cc1ccc(O)c(O)c1)C(=O)O [L-DOPA] | – | – | – | ~100 | remained unchanged | 13 | 1.5 | 11.5 | 1.5 | 10 | 3.5 | 9 | 4.5 | 7 | 8.5 | 11 | 3.5 |
